In ChEMBL document CHEMBL4706538, “Novel pleuromutilin derivatives with substituted 6-methylpyrimidine: Design, synthesis and antibacterial evaluation” (2020):
Values after ≈ are worked out from the molar mass of the structure shown.

Legend:
Escherichia coli = assay: Antibacterial activity against Escherichia coli CICC 10389 measured after 18 to 24 hrs by microtiter dilution method; format: functional; details: time 18-24 hrs
Outline: (§1)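 Compounds were taken up in 25% DMSO at 64 μg/mL and serially diluted two-fold in water (11 dilutions). Log-phase bacteria grown in MHB were diluted to 10^5-10^6 CFU/mL and mixed 1:1 with the dilutions. Plates were incubated at 37 °C for 18-24 h. MIC was the lowest concentration giving no growth by OD492, averaged over three independent experiments.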

Enterococcus faecalis = assay: Antibacterial activity against Enterococcus faecalis measured after 18 to 24 hrs by microtiter dilution method; format: functional; details: time 18-24 hrs; outline: as §1
Streptococcus agalactiae = assay: Antibacterial activity against Streptococcus agalactiae measured after 18 to 24 hrs by microtiter dilution method; format: functional; details: time 18-24 hrs; outline: as §1
Staphylococcus aureus [1] = assay: Antibacterial activity against Staphylococcus aureus ATCC 25923 measured after 18 to 24 hrs by microtiter dilution method; format: functional; details: time 18-24 hrs; outline: as §1
Staphylococcus aureus [2] = assay: Antibacterial activity against Staphylococcus aureus BNCC 337371 measured after 18 to 24 hrs by microtiter dilution method; format: functional; details: time 18-24 hrs; outline: as §1
[3] = test system: Streptococcus dysgalactiae; assay: Antibacterial activity against Streptococcus dysgalactiae measured after 18 to 24 hrs by microtiter dilution method; format: functional; details: time 18-24 hrs; outline: as §1
Pasteurella multocida = assay: Antibacterial activity against Pasteurella multocida CVCC 1659 measured after 18 to 24 hrs by microtiter dilution method; format: functional; details: time 18-24 hrs; outline: as §1
[4] = test system: Staphylococcus epidermidis; assay: Antibacterial activity against Staphylococcus epidermidis ATCC 51625 measured after 18 to 24 hrs by microtiter dilution method; format: functional; details: time 18-24 hrs; outline: as §1
Staphylococcus aureus [5] = assay: Bacteriostatic activity against Staphylococcus aureus BNCC 337371 assessed as reduction in bacterial load at 2 to 4 times MIC incubated for 8 hrs prior to 10 fold dilution followed by replating on MH agar plate and measured after 24 hrs by time-kill assay relative to control; format: functional; details: time 32 hrs
Outline: (§2)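 MRSA-337371 was grown in Mueller-Hinton broth at 37 °C for 6 h with shaking, then diluted to about 6×10^5 CFU/mL. It was exposed to 0.5, 1, 2 and 4× MIC. Samples taken at 0, 2, 4, 6, 8, 12 and 24 h were serially diluted 10-fold in 0.9% saline and plated on MH agar at 37 °C for 24 h. Colonies were counted as log10 CFU/mL, in triplicate.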

Staphylococcus aureus [6] = assay: Bacteriostatic activity against Staphylococcus aureus BNCC 337371 assessed as reduction in bacterial load incubated for 2 to 24 hrs prior to 10 fold dilution followed by replating on MH agar plate and measured after 24 hrs by time-kill assay; format: functional, organism-based; details: time 2-24 hrs; outline: as §2

Row | Structure (SMILES) | MIC (Escherichia coli) [µM] | MIC (Enterococcus faecalis) [µM] | MIC (Streptococcus agalactiae) [µM] | MIC (Staphylococcus aureus [1]) [µM] | MIC (Staphylococcus aureus [2]) [µM] | MIC [3] [µM] | MIC (Pasteurella multocida) [µM] | MIC [4] [µM] | fold change (FC) (Staphylococcus aureus [5]) | Activity (Staphylococcus aureus [6])
1 | C=C[C@]1(C)C[C@@H](OC(=O)CSc2nc(C)cc(OC(C)C)n2)[C@@]2(C)[C@H](C)CC[C@]3(CCC(=O)[C@H]32)[C@@H](C)[C@@H]1O | > 58.8 | 58.8 (≈ 32 µg/mL) | 0.23 (≈ 0.125 µg/mL) | 0.46 (≈ 0.251 µg/mL) | 0.23 (≈ 0.125 µg/mL) | 0.92 (≈ 0.501 µg/mL) | > 58.8 | 0.46 (≈ 0.251 µg/mL) |  | 
2 | C=C[C@]1(C)C[C@@H](OC(=O)CSc2nc(C)cc(N3CCOCC3)n2)[C@@]2(C)[C@H](C)CC[C@]3(CCC(=O)[C@H]32)[C@@H](C)[C@@H]1O | > 56 | 14 (≈ 8 µg/mL) | 0.05 (≈ 0.0286 µg/mL) | 0.11 (≈ 0.0629 µg/mL) | 0.11 (≈ 0.0629 µg/mL) | 0.05 (≈ 0.0286 µg/mL) | 14 (≈ 8 µg/mL) | 0.11 (≈ 0.0629 µg/mL) | >=2 | Dose-dependent effect

The next lines start with results.

Row | MIC (Escherichia coli) [µM] | MIC (Enterococcus faecalis) [µM] | MIC (Streptococcus agalactiae) [µM] | MIC (Staphylococcus aureus [1]) [µM] | MIC (Staphylococcus aureus [2]) [µM] | MIC [3] [µM] | MIC (Pasteurella multocida) [µM] | MIC [4] [µM] | Structure (SMILES) | fold change (FC) (Staphylococcus aureus [5]) | Activity (Staphylococcus aureus [6])
3 | > 52.1 | 26 (≈ 16 µg/mL) | 0.1 (≈ 0.0615 µg/mL) | 0.1 (≈ 0.0615 µg/mL) | 0.41 (≈ 0.252 µg/mL) | 0.1 (≈ 0.0615 µg/mL) | 26 (≈ 16 µg/mL) | 0.2 (≈ 0.123 µg/mL) | C=C[C@]1(C)C[C@@H](OC(=O)CSc2nc(C)cc(N3CCN(CCO)CC3)n2)[C@@]2(C)[C@H](C)CC[C@]3(CCC(=O)[C@H]32)[C@@H](C)[C@@H]1O |  | 
4 | > 52.2 | 26.1 (≈ 16 µg/mL) | 0.05 (≈ 0.0307 µg/mL) | 0.1 (≈ 0.0614 µg/mL) | 0.2 (≈ 0.123 µg/mL) | 0.05 (≈ 0.0307 µg/mL) | 52.2 (≈ 32 µg/mL) | 0.2 (≈ 0.123 µg/mL) | C=C[C@]1(C)C[C@@H](OC(=O)CSc2nc(C)cc(N3CCC(CCO)CC3)n2)[C@@]2(C)[C@H](C)CC[C@]3(CCC(=O)[C@H]32)[C@@H](C)[C@@H]1O |  | 
5 | > 54.8 | 54.8 (≈ 32 µg/mL) | 0.11 (≈ 0.0643 µg/mL) | 0.43 (≈ 0.251 µg/mL) | 0.43 (≈ 0.251 µg/mL) | 0.43 (≈ 0.251 µg/mL) | 54.8 (≈ 32 µg/mL) | 0.43 (≈ 0.251 µg/mL) | C=C[C@]1(C)C[C@@H](OC(=O)CSc2nc(C)cc(N3CCN(C)CC3)n2)[C@@]2(C)[C@H](C)CC[C@]3(CCC(=O)[C@H]32)[C@@H](C)[C@@H]1O |  | 
